Our source for the EC50 and Ratio values is ChEMBL document CHEMBL1151950, “Antioxidant phenylethanoid glycosides and a neolignan from Jacaranda caucana” (J Nat Prod, 2009).

A short description of experiment [1]: Antioxidant activity assessed as protection against peroxyl radical-induced alkaline phosphatase activity loss by microplate assay. Type of experiment: functional. In short, it runs like this: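 Pure compounds were tested in the microplate alkaline phosphatase (ALP) oxidation-protection assay. The reported value is EC50, the antioxidant concentration that protects ALP by 50% from peroxyl radical-induced loss of activity.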

Experiment [2] is described as follows: DPPH radical scavenging activity assessed as ratio of antioxidant concentration to drug level causing 50% decrease in DPPH level at steady state by microplate assay. (In general: DPPH is a stable violet radical that fades when it is reduced.)

As a reminder, the EC50 is the concentration needed to bring the measured effect to its halfway point. In the case of `COc1ccc(CCO[C@@H]2O[C@H](CO)[C@@H](OC(=O)/C=C/c3ccc(O)c(O)c3)[C@H](O[C@@H]3O[C@@H](C)[C@H](O)[C@@H](O)[C@H]3O)[C@H]2O)cc1O` [JIONOSIDE D], the concentration giving a half-maximal response (EC50) in experiment [1] came out at 1100 nM. Also, the Ratio in experiment [2] came out at 0.17.
The corresponding values for `C[C@@H]1O[C@@H](O[C@@H]2[C@@H](O)[C@H](OCCc3ccc(O)c(O)c3)O[C@H](COC(=O)/C=C/c3ccc(O)c(O)c3)[C@H]2O)[C@H](O)[C@H](O)[C@H]1O` [ISOACTEOSIDE] are 1200 nM and 0.07.
The corresponding values for `O=C(O)c1ccc(O)c(O)c1` [PROTOCATECHUIC ACID] are 2560 nM and 0.23.
Take `O=c1c(O)c(-c2ccc(O)c(O)c2)oc2cc(O)cc(O)c12` [QUERCETIN]: the half-maximal effective concentration (EC50) in experiment [1] was found to be 1000 nM. In experiment [2], the Ratio came to 0.09.
The corresponding values for `C[C@@H]1O[C@@H](O[C@@H]2[C@@H](O)[C@H](OCCc3ccc(O)c(O)c3)O[C@H](COC(=O)CC3(O)CCC(=O)CC3)[C@H]2OC(=O)/C=C/c2ccc(O)c(O)c2)[C@H](O)[C@H](O)[C@H]1O` are 1270 nM and 0.079.
The corresponding values for `C[C@@H]1O[C@@H](O[C@@H]2[C@@H](O)[C@H](OCCc3ccc(O)c(O)c3)O[C@H](CO)[C@H]2OC(=O)/C=C/c2ccc(O)c(O)c2)[C@H](O)[C@H](O)[C@H]1O` [ACETOSIDE] are 1040 nM and 0.078.
For `C[C@@H]1O[C@@H](O[C@@H]2[C@@H](O)[C@H](OCCc3ccc(O)c(O)c3)O[C@H](COC(=O)C[C@]3(O)CC[C@@H](O)CC3)[C@H]2OC(=O)/C=C/c2ccc(O)c(O)c2)[C@H](O)[C@H](O)[C@H]1O`, the EC50 in experiment [1] was 1270 nM. Besides, the Ratio in experiment [2] worked out at 0.098.
Taken in the same sequence, the figures for `COc1ccc(CCO[C@@H]2O[C@H](CO)[C@@H](OC(=O)/C=C/c3ccc(O)c(OC)c3)[C@H](O[C@@H]3O[C@@H](C)[C@H](O)[C@@H](O)[C@H]3O)[C@H]2O)cc1O` [MARTYNOSIDE A] were 2420 nM and 0.38.
Consider `COc1cc([C@H]2Oc3c(OC)cc([C@@H](O)[C@@H](O)CO)cc3[C@@H]2CO)ccc1O[C@@H]1O[C@@H](C)[C@H](O)[C@@H](O)[C@H]1O`, for which, in experiment [1], the concentration for a half-maximal effect (EC50) came to 9070 nM. Besides, in experiment [2], the Ratio worked out at 1.84.
